Laboratory results reported in ChEMBL document CHEMBL4316581, “Efforts in redesigning the antileukemic drug 6-thiopurine: decreasing toxic side effects while maintaining efficacy” (Medchemcomm, 2019).

Key:
[1] = biological target: T1, UDP-glucuronosyltransferase 1A1 (Rattus norvegicus, UniProt Q64550); test: Inhibition of UGT1A in rat hepatocytes preincubated for 2 mins followed by UDPGA addition measured after 45 mins by HPLC analysis; type: ADME, cell-based
T1 sequence (Q64550 whole entry): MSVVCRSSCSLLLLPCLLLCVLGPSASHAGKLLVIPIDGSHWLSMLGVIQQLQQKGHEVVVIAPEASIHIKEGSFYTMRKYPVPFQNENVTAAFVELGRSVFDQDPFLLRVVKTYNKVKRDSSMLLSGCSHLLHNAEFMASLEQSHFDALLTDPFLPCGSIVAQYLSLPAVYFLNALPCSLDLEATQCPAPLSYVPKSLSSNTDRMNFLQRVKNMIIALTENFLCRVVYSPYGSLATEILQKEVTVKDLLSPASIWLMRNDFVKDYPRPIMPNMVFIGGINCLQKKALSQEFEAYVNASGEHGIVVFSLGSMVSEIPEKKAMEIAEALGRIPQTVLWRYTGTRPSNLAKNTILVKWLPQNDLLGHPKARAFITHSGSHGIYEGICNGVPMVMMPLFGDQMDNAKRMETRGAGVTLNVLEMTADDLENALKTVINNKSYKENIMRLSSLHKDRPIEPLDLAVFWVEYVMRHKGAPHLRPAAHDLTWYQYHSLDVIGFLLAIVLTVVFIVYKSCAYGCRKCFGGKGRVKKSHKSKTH
Outline: (§1)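 Rat liver microsomes (100 µg protein/mL) were used, with alamethicin 22 µg/mL, bilirubin 10 µM and MgCl2 0.88 mM in 50 mM potassium phosphate pH 7.4, at 37 °C with shaking under minimal light. Purine or no-purine control was preincubated 2 min before UDPGA (3.5 mM) started the reaction. Reactions were stopped with ice-cold methanol containing 200 mM ascorbic acid and centrifuged. Unconjugated bilirubin and mono- and diglucuronides were quantified by gradient HPLC against bilirubin calibration curves over a 45-min time course.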

REH = test: Cytotoxicity against human REH cells assessed as reduction in cell viability […] by Alamar Blue assay; type: functional, cell-based
[2] = biological target: T2, UDP-glucose 6-dehydrogenase (Rattus norvegicus, UniProt O70199); test: Inhibition of UDPGDH in rat hepatocytes after 20 to 120 secs by UV/Vis spectrophotometric analysis; type: cell-based
T2 sequence (O70199 whole entry): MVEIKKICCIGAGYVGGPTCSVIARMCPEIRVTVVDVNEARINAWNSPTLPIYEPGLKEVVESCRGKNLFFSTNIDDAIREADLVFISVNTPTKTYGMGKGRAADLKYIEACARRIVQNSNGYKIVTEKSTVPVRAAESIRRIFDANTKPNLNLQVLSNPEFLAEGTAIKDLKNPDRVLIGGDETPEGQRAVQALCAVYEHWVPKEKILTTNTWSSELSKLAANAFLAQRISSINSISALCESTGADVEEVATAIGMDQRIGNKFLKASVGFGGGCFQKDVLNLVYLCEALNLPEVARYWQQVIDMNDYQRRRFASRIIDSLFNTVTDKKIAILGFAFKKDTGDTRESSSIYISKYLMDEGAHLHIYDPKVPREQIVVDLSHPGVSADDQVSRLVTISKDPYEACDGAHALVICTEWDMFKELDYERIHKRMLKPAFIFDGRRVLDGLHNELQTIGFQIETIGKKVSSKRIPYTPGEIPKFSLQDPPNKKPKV
Outline: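 Purified UDPGDH (0.1 unit/mL) was assayed spectrophotometrically at 340 nm and 25 °C in 150 mM Gly-Gly with saturating 3 mM NAD+. UDPG was varied (0.1, 0.05, 0.025, 0.02 mM) at several inhibitor concentrations. After 2 min thermal equilibration, the initial absorbance-versus-time rate was recorded. Runs were in triplicate; averaged slopes were plotted to derive inhibition values.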

[3] = biological target: T2, UDP-glucose 6-dehydrogenase; test: Inhibition of UDPGDH in rat hepatocytes assessed as decrease in bilirubin diglucuronide level at 10 uM preincubated for 2 mins followed by UDPGA addition measured after 45 mins in presence of regorafenib by HPLC analysis; type: cell-based; conditions: 0.75 h
[4] = biological target: T2, UDP-glucose 6-dehydrogenase; test: Inhibition of UDPGDH in rat hepatocytes assessed as increase in unconjugated bilirubin level at 10 uM preincubated for 2 mins followed by UDPGA addition measured after 45 mins by HPLC analysis relative to control; type: cell-based; parameters: scale not given: the % may be the effect or the level left; conditions: 0.75 h; outline: as §1
[5] = biological target: T3, UDPGDH (UDP-glucose 6-dehydrogenase) (Rattus norvegicus, UniProt O70199); test: Inhibition of UDPGDH in rat hepatocytes assessed as decrease in bilirubin diglucuronide level at 10 uM preincubated for 2 mins followed by UDPGA addition measured after 45 mins by HPLC analysis relative to control; type: cell-based; conditions: probe bilirubin (readout: bilirubin diglucuronide level); outline: as §1
T3 sequence (O70199 whole entry): T2 sequence (O70199 whole entry)

[6] = biological target: T2, UDP-glucose 6-dehydrogenase; test: Inhibition of UDPGDH in rat hepatocytes assessed as decrease in bilirubin diglucuronide level at 10 uM after 45 mins in presence of UDPGA by HPLC analysis; type: cell-based; conditions: 0.75 h; outline: as §1
[7] = biological target: T1, UDP-glucuronosyltransferase 1A1; test: Inhibition of UGT1A in rat hepatocytes assessed as decrease in bilirubin monoglucuronide level at 75 uM preincubated for 2 mins followed by UDPGA addition measured after 45 mins by HPLC analysis; type: ADME, cell-based; conditions: 0.75 h; outline: as §1
[8] = biological target: T2, UDP-glucose 6-dehydrogenase; test: Inhibition of UDPGDH in rat hepatocytes assessed as increase in unconjugated bilirubin level at 5 uM preincubated for 2 mins followed by UDPGA addition measured after 45 mins by HPLC analysis relative to control; type: cell-based; parameters: scale not given: the % may be the effect or the level left; conditions: 0.75 h; outline: as §1
[9] = biological target: T1, UDP-glucuronosyltransferase 1A1; test: Inhibition of UGT1A in rat hepatocytes assessed as increase in unconjugated bilirubin level at 75 uM preincubated for 2 mins followed by UDPGA addition measured after 45 mins by HPLC analysis; type: ADME, cell-based; conditions: 0.75 h; outline: as §1
[10] = biological target: T1, UDP-glucuronosyltransferase 1A1; test: Inhibition of UGT1A in rat hepatocytes assessed as decrease in bilirubin diglucuronide level at 75 uM preincubated for 2 mins followed by UDPGA addition measured after 45 mins by HPLC analysis; type: ADME, cell-based; conditions: 0.75 h; outline: as §1
[11] = biological target: T3, UDPGDH (UDP-glucose 6-dehydrogenase); test: Inhibition of UDPGDH in rat hepatocytes assessed as decrease in bilirubin monoglucuronide level at 10 uM preincubated for 2 mins followed by UDPGA addition measured after 45 mins by HPLC analysis relative to control; type: cell-based; conditions: probe bilirubin (readout: bilirubin monoglucuronide level); outline: as §1
[12] = biological target: T2, UDP-glucose 6-dehydrogenase; test: Inhibition of UDPGDH in rat hepatocytes assessed as decrease in bilirubin monoglucuronide level at 10 uM preincubated for 2 mins followed by UDPGA addition measured after 45 mins in presence of regorafenib by HPLC analysis; type: cell-based; conditions: 0.75 h
[13] = biological target: T3, UDPGDH (UDP-glucose 6-dehydrogenase); test: Inhibition of UDPGDH in rat hepatocytes assessed as decrease in bilirubin diglucuronide level at 5 uM preincubated for 2 mins followed by UDPGA addition measured after 45 mins by HPLC analysis relative to control; type: cell-based; conditions: probe bilirubin (readout: bilirubin diglucuronide level); outline: as §1
[14] = biological target: T3, UDPGDH (UDP-glucose 6-dehydrogenase); test: Inhibition of UDPGDH in rat hepatocytes assessed as decrease in bilirubin monoglucuronide level at 5 uM preincubated for 2 mins followed by UDPGA addition measured after 45 mins by HPLC analysis relative to control; type: cell-based; conditions: probe bilirubin (readout: bilirubin monoglucuronide level); outline: as §1
[15] = biological target: T2, UDP-glucose 6-dehydrogenase; test: Inhibition of UDPGDH in rat hepatocytes assessed as decrease in bilirubin diglucuronide level at 5 to 10 uM preincubated for 2 mins followed by UDPGA addition measured after 45 mins by HPLC analysis; type: cell-based; conditions: 0.75 h; outline: as §1
[16] = biological target: T3, UDPGDH (UDP-glucose 6-dehydrogenase); test: Inhibition of UDPGDH in rat hepatocytes assessed as decrease in bilirubin diglucuronide level at 25 uM preincubated for 2 mins followed by UDPGA addition measured after 45 mins by HPLC analysis relative to control; type: cell-based; conditions: probe bilirubin (readout: bilirubin diglucuronide level); outline: as §1
[17] = biological target: T3, UDPGDH (UDP-glucose 6-dehydrogenase); test: Inhibition of UDPGDH in rat hepatocytes assessed as increase in unconjugated bilirubin level at 25 uM preincubated for 2 mins followed by UDPGA addition measured after 45 mins by HPLC analysis relative to control; type: cell-based; conditions: probe bilirubin (readout: unconjugated bilirubin level); outline: as §1
[18] = biological target: T3, UDPGDH (UDP-glucose 6-dehydrogenase); test: Inhibition of UDPGDH in rat hepatocytes assessed as decrease in bilirubin monoglucuronide level at 50 uM preincubated for 2 mins followed by UDPGA addition measured after 45 mins by HPLC analysis relative to control; type: cell-based; conditions: probe bilirubin (readout: bilirubin monoglucuronide level); outline: as §1
[19] = biological target: T3, UDPGDH (UDP-glucose 6-dehydrogenase); test: Inhibition of UDPGDH in rat hepatocytes assessed as decrease in bilirubin monoglucuronide level at 25 uM preincubated for 2 mins followed by UDPGA addition measured after 45 mins by HPLC analysis relative to control; type: cell-based; conditions: probe bilirubin (readout: bilirubin monoglucuronide level); outline: as §1
[20] = biological target: T3, UDPGDH (UDP-glucose 6-dehydrogenase); test: Inhibition of UDPGDH in rat hepatocytes assessed as decrease in bilirubin diglucuronide level at 50 uM preincubated for 2 mins followed by UDPGA addition measured after 45 mins by HPLC analysis relative to control; type: cell-based; conditions: probe bilirubin (readout: bilirubin diglucuronide level); outline: as §1
[21] = biological target: T4, UGT1A (UDP-glucuronosyltransferase 1A1) (Rattus norvegicus, UniProt Q64550); test: Inhibition of UGT1A in rat hepatocytes assessed as decrease in bilirubin diglucuronide level at 10 uM preincubated for 2 mins followed by UDPGA addition measured after 45 mins by HPLC analysis relative to control; type: ADME, cell-based; conditions: probe bilirubin (readout: bilirubin diglucuronide level); outline: as §1
T4 sequence (Q64550 whole entry): T1 sequence (Q64550 whole entry)

[22] = biological target: T4, UGT1A (UDP-glucuronosyltransferase 1A1); test: Inhibition of UGT1A in rat hepatocytes assessed as decrease in bilirubin monoglucuronide level at 10 uM preincubated for 2 mins followed by UDPGA addition measured after 45 mins by HPLC analysis relative to control; type: ADME, cell-based; conditions: probe bilirubin (readout: bilirubin monoglucuronide level); outline: as §1
[23] = biological target: T1, UDP-glucuronosyltransferase 1A1; test: Inhibition of UGT1A in rat hepatocytes assessed as decrease in bilirubin monoglucuronide level at 10 uM after 45 mins in presence of UDPGA by HPLC analysis; type: ADME, cell-based; conditions: 0.75 h; outline: as §1
[24] = biological target: T1, UDP-glucuronosyltransferase 1A1; test: Inhibition of UGT1A in rat hepatocytes assessed as decrease in bilirubin diglucuronide level at 10 uM after 45 mins in presence of UDPGA by HPLC analysis; type: ADME, cell-based; conditions: 0.75 h; outline: as §1

SMILES: O=c1[nH]c(=S)c2nc[nH]c2[nH]1
- Ki [1]: > 100 µM
- IC50 (REH): > 10 µM
- Ki [2]: 54 µM

SMILES: O=c1[nH]c(=S)c2[nH]c(=O)[nH]c2[nH]1
- Ki [1]: > 100 µM
- IC50 (REH): > 10 µM
- inhibition (INH) [3]: Active
- Activity [4]: 42%
- inhibition at 0.75 h, 10 µM [5]: 86%
- inhibition (INH) [6]: Not Active
- inhibition (INH) [7]: Not Active
- Activity [8]: 31%
- inhibition (INH) [9]: Not Active
- Ki [2]: 7 µM
- inhibition (INH) [10]: Not Active
- inhibition at 0.75 h, 10 µM [11]: 81%
- inhibition (INH) [12]: Active
- inhibition at 0.75 h, 5 µM [13]: 76%
- inhibition at 0.75 h, 5 µM [14]: 71%
- inhibition (INH) [15]: Active

SMILES: Sc1ncnc2[nH]c(Cl)nc12
- IC50 (REH): 3.95 µM
- Ki [2]: 163 µM

SMILES: Oc1nc2c(S)ncnc2[nH]1
- Ki [1]: > 100 µM
- IC50 (REH): 9.91 µM
- Ki [2]: 14 µM

SMILES: Sc1ncnc2[nH]c(Br)nc12
- IC50 (REH): 9.54 µM
- Ki [2]: 192 µM

SMILES: Fc1nc2c(S)ncnc2[nH]1
- IC50 (REH): 4.71 µM
- Ki [2]: 215 µM

SMILES: COc1cccc2c1C(=O)c1c(O)c3c(c(O)c1C2=O)C[C@@](O)(C(=O)CO)C[C@@H]3O[C@H]1C[C@H](N)[C@H](O)[C@H](C)O1 [DOXORUBICIN]
- IC50 (REH): 0.285 µM

SMILES: Sc1ncnc2nc[nH]c12 [MERCAPTOPURINE ANHYDROUS]
- inhibition at 0.75 h, 25 µM [16]: 12%
- inhibition at 0.75 h, 25 µM [17]: 19%
- Ki [1]: > 100 µM
- IC50 (REH): 2.94 µM
- inhibition at 0.75 h, 50 µM [18]: 28%
- inhibition at 0.75 h, 25 µM [19]: 19%
- inhibition at 0.75 h, 50 µM [20]: 26%
- inhibition (INH) [7]: Not Active
- inhibition (INH) [9]: Not Active
- Ki [2]: 288 µM
- inhibition (INH) [10]: Not Active
- inhibition (INH) [15]: Active

SMILES: CNC(=O)c1cc(Oc2ccc(NC(=O)Nc3ccc(Cl)c(C(F)(F)F)c3)c(F)c2)ccn1 [REGORAFENIB]
- inhibition at 0.75 h, 10 µM [21]: 96%
- inhibition at 0.75 h, 10 µM [22]: 89%
- inhibition (INH) [23]: Active
- inhibition (INH) [24]: Active
